The test system of data set [1] is Malme-3M. Nature of the data set: Cytotoxicity against human MALME-3M cells after 72 hrs by MTT assay. Type of data set: functional, cell-based. In general terms: Formazan colour is commonly taken as a measure of viable cells.
Data set [2] in a line: Stability of the compound at 23 degC for 3 months at solid state. Type of data set: physicochemical. The conditions noted are these: 2191.5 h.
Data set [3] can be described thus: Stability of the compound in pH 7.2 PBS buffer at 37 degC for 48 hrs by NMR analysis. Format: physicochemical. The conditions noted are these: pH 7.2, 48 h.
Data set [4] relates to HCT-116. Briefly: Cytotoxicity against human HCT116 cells after 72 hrs by MTT assay. Type of data set: functional, cell-based. The conditions noted are these: HCT-116, 72 h.
For data set [5], the system named is HCT-116. Nature of the data set: Induction of DCD mRNA expression in human HCT116 cells at 1 to 10 uM after 24 hrs by RT-qPCR method. Type of data set: functional, cell-based.
The test system of data set [6] is SK-MEL-28. Nature of the data set: Induction of DCD mRNA expression in human SK-MEL-28 cells at 30 to 100 nM after 24 hrs by RT-qPCR method. Type of data set: functional, cell-based. (In general: Real-time PCR tracks product formation cycle by cycle.)
For data set [7], the system named is SK-MEL-28. Nature of the data set: Cytotoxicity against human SK-MEL-28 cells after 72 hrs by MTT assay. Type of data set: functional, cell-based. Particulars: SK-MEL-28, 72 h.
Data set [8] in a line: Solubility of the compound in pH 7.2 solution. The conditions noted are these: buffer. Type of data set: physicochemical. In a few lines:
(§1)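 Solubility S was determined in buffer at pH 6.5 for the parent series and regioisomer mixtures, and at pH 7.2 for the phenol/carbamate series.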

Data set [9] has as its system Malme-3M. Briefly: Induction of DCD mRNA expression in human MALME-3M cells at 30 to 100 nM after 24 hrs by RT-qPCR method. Format: functional, cell-based.
Data set [10] in a line: Stability of the compound in pH 7.2 PBS buffer at 23 degC for 1 month by NMR analysis. Format: physicochemical. Particulars: pH 7.2, 730.5 h. In a few lines:
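Purity was followed by NMR in PBS pH 7.2 for 1 month at 23 °C, and in cell culture medium at 37 °C for 48 h (limit of testing).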

Data set [11] deals with Calf thymus DNA. Briefly: Binding affinity to calf thymus DNA at 20 uM by fluorescence spectral analysis. Format: nucleic-acid assay. The conditions noted are these: Bos taurus. In a few lines: (§2)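 Fluorescence emission spectra recorded while calf thymus DNA was titrated into the compound solution. […] Binding was judged by attenuation (quench) of emission on DNA addition.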

A short description of data set [12]: Solubility of the compound in pH 6.5 solution. Format: physicochemical. The conditions noted are these: buffer. In a few lines:
as §1

Data set [13] relates to Calf thymus DNA. Nature of the data set: Binding affinity to calf thymus DNA at 60 uM by fluorescence spectral analysis. Type of data set: nucleic-acid assay. The conditions noted are these: Bos taurus. In a few lines: as §2
The subject of data set [14] is HCT-116. Nature of the data set: Induction of oxidative stress in human HCT116 cells at 100 uM after 1 hr by CellROX green/NucBlue staining based confocal microscopic method. The conditions noted are these: hct-116, 1 h. Format: cell-based. In outline:
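HCT-116 cells were stained with CellROX Green for reactive oxygen species and counterstained with NucBlue for nuclei. Imaging was by confocal microscopy, scoring green fluorescent mitochondria as the oxidative-stress read-out.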

A short description of data set [15]: Drug metabolism in aqueous media assessed as 2-hydroxydinaphtho[2,3-b:2',3'-d]thiophene-5,7,12,13-tetraone formation by NMR analysis. In outline:
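DMSO stocks of the carbamate at 1.0 or 0.5 mg/mL were diluted 20-fold into PBS pH 7.2. Samples were held 24 h at 23 °C, and hydrolytic release of the phenol (purple salt) was monitored.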

Values after ≈ are worked out from the molar mass of the structure shown. Active and inactive are the calls of the source. No cut-off for these calls is given here.

As a reminder, the IC50 is the point on the concentration scale where inhibition reaches its midpoint. A higher IC50 goes with lower potency. Usually solubility stands for the dissolved amount per volume that the medium holds. A higher solubility goes with a readily soluble substance. `O=c1c2ccccc2c(=O)c2c1sc1c(=O)c3ccc(O)cc3c(=O)c12`: the IC50 in the data set on Malme-3M [1] came to 0.22 µM; in the data set on HCT-116 [4], 1.45 µM; in the data set with SK-MEL-28 [7], 0.33 µM. The Stability result in data set [2], in data set [3] and in data set [10] was “Stable” throughout. Moreover, the result with HCT-116 [5], in the data set on SK-MEL-28 [6] and in the data set with Malme-3M [9] was Active. In data set [8], this compound registered a solubility of 0.4 µM (≈ 0.144 µg/mL).

With `COc1cccc2c1C(=O)c1c(O)c3c(c(O)c1C2=O)C[C@@](O)(C(=O)CO)C[C@@H]3O[C@H]1C[C@H](N)[C@H](O)[C@H](C)O1` [DOXORUBICIN], the IC50 came to 0.5 µM in the data set with Malme-3M [1] and 3 µM in the data set with SK-MEL-28 [7]. For the same compound, the result with Calf thymus DNA [11] was Active.

The compound `O=c1c2ccccc2c(=O)c2c1sc1c(=O)c3ncccc3c(=O)c12` yielded a solubility in data set [12] of 0.5 µM (≈ 0.173 µg/mL). Further, the IC50 was determined as 0.1 µM in the data set on Malme-3M [1], 0.54 µM in the data set with HCT-116 [4] and 2.15 µM in the data set on SK-MEL-28 [7].

For `O=c1c2ccccc2c(=O)c2c1sc1c(=O)c3ccccc3c(=O)c12`, the outcome with Calf thymus DNA [13] was inactive. In data set [12], this compound yielded a solubility of 0.06 µM (≈ 0.0207 µg/mL). In addition, the IC50 was 0.05 µM in the data set with Malme-3M [1], 1.29 µM in the data set with HCT-116 [4] and 0.36 µM in the data set with SK-MEL-28 [7]. Also, the result with HCT-116 [5], in the data set with SK-MEL-28 [6] and in the data set with Malme-3M [9] was Active.

For the compound `O=c1c2ccccc2c(=O)c2c1oc1c(=O)c3ccccc3c(=O)c12`, the solubility in data set [12] is 0.09 µM (≈ 0.0295 µg/mL). Moreover, the IC50 stood at 1.11 µM with Malme-3M [1], 4.08 µM with HCT-116 [4] and 3.47 µM in the data set with SK-MEL-28 [7].

As to `CCCCNC(=O)Oc1ccc2c(=O)c3sc4c(=O)c5ccccc5c(=O)c4c3c(=O)c2c1`, the outcome in the data set on Calf thymus DNA [13] was inactive. Further, the IC50 in the data set with Malme-3M [1] worked out at 0.06 µM; in the data set with HCT-116 [4] it was 0.75 µM; in the data set on SK-MEL-28 [7], 1.8 µM. In addition, the Stability entry in [2] is “Stable”. Further, the outcome in the data set on HCT-116 [5], with SK-MEL-28 [6] and in the data set with Malme-3M [9] was Active. For the same compound, in the data set on HCT-116 [14], the Activity result is “Non-Toxic”. This compound gave a solubility in data set [8] of 24.6 µM (≈ 11.3 µg/mL). Further, the Drug metabolism result in [15] is recorded as “Metabolite detected”.

As to `COc1ccc2c(=O)c3sc4c(=O)c5ccccc5c(=O)c4c3c(=O)c2c1`, the IC50 turned out to be 0.06 µM with Malme-3M [1], 8.16 µM in the data set with HCT-116 [4] and 7 µM in the data set on SK-MEL-28 [7]. For the same compound, the Stability entry in [2], in [3] and in data set [10] was “Stable” each time. Moreover, in [8], the concentration in solution (solubility) was 8.2 µM (≈ 3.07 µg/mL).

As to `O=c1c2ccccc2c(=O)c2c1[nH]c1c(=O)c3ccccc3c(=O)c12`, the solubility in [12] turned out to be 0.4 µM (≈ 0.131 µg/mL). The IC50 with Malme-3M [1] was 2.03 µM; with HCT-116 [4], 4.24 µM; in the data set on SK-MEL-28 [7] it was 4.3 µM.

Values taken from ChEMBL document CHEMBL4330182, “Advance of Seriniquinone Analogues as Melanoma Agents” (ACS Med Chem Lett, 2019).
